Data reported in paper PMC3149845 (The Journal of neuroscience : the official journal of the …, 2011).
pEC50: −log10 of the molar value. “Also recorded” adds a separate entry of the source. Where two headings read alike, the source gives them in different places. Peptide text beside a SMILES is read from it.

Experiments:
[1] = biological target: smTas1R2:T40S+smTas1R3 (Saimiri sciureus, UniProt A3QP08, T40S); experiment: Ca2+ mobilization, mutated squirrel monkey receptor; format: cell-based, squirrel monkey (Saimiri sciureus); conditions: aspartame 10mM, neotame 1mM, sucralose 2 mM; compared with smTas1R2/smTas1R3
[2] = biological target: T1, h(1–572)smTas1R2 + hTas1R3 (Homo sapiens, UniProt Q8TE23, A658V/A782V/G696S/I595M/I692T/L639V/L764F/L798F/M682V/M697L/P624L/P678S/P710T/Q592E/S703N/S784D/T716M/V687A/V718I/V741A); experiment: Ca2+ mobilization, chimera receptor; format: cell-based, human/squirrel monkey; conditions: aspartame 10mM, neotame 1mM, sucralose 2 mM; compared with hTas1R2/hTas1R3
T1 sequence (Q8TE23 20-839 Q592E/I595M/P624L/L639V/A658V/P678S/M682V/V687A/I692T/G696S/M697L/S703N/P710T/T716M/V718I/V741A/L764F/A782V/S784D/L798F): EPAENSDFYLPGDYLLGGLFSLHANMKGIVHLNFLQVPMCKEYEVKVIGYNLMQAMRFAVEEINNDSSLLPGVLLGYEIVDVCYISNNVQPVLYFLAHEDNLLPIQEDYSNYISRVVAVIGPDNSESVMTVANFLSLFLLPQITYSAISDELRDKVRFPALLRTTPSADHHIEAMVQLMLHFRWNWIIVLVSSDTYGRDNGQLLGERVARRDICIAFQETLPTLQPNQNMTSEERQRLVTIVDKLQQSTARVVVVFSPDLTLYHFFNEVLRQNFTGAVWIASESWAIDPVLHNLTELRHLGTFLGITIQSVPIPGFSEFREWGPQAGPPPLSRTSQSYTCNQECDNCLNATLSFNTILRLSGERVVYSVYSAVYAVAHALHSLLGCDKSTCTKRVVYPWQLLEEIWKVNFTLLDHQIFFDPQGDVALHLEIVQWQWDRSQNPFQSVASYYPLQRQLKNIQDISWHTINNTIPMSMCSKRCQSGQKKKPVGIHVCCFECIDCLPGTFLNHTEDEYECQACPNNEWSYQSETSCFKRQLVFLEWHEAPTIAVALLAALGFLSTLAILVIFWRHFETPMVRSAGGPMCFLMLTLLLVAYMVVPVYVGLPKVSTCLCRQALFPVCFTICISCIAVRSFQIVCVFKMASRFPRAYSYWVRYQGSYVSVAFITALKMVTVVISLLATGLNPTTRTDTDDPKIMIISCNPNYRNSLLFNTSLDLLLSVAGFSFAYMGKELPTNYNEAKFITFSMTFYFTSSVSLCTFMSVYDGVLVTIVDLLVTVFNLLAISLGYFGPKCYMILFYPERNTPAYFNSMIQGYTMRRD
T1 sequence (Q7RTX0 21-852 partner): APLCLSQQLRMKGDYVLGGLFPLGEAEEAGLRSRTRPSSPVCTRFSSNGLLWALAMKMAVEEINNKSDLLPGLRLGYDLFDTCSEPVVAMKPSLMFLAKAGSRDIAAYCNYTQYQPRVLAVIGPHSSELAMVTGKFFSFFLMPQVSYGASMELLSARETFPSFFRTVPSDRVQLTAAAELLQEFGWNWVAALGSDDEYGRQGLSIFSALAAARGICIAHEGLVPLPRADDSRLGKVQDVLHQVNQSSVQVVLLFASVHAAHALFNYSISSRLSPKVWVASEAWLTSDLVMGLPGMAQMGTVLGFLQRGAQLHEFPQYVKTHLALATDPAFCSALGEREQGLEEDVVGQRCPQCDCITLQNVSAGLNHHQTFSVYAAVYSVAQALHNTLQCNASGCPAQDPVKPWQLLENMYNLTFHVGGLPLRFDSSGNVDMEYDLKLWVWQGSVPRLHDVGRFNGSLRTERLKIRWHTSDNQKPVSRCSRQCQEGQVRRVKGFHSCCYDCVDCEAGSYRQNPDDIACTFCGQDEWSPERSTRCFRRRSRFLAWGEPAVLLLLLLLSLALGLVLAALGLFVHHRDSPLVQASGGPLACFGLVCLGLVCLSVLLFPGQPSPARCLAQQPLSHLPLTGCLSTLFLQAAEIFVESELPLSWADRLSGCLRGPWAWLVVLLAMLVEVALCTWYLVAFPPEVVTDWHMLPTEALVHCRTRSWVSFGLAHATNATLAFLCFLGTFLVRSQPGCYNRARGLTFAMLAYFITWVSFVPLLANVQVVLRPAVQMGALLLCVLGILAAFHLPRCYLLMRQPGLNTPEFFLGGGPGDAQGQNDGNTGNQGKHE
Method in brief: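 HEK293E cells grown at 37°C in Opti-MEM with 5% FBS and seeded at 50,000/well. Cells co-lipofected with Tas1R plasmids and Gα16-gust44 (0.06 μg each per well); medium changed at 20 h, assayed 24 h later. Cells loaded 1 h with Fluo-4 AM in HEPES-buffered HBSS. Tastant added at 30 s; fluorescence (ex 488/em 525 nm) read every 2 s for 150 s more. ΔF/F normalised to human receptor maximal sucralose response; mean ± SEM, three independent experiments.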

[3] = biological target: sm(1–567)hTas1R2 + hTas1R3 (Saimiri sciureus, UniProt A3QP08, A682V/A736V/D779S/E587Q/F759L/F793L/I713V/L619P/L692M/M590I/M711T/N698S/S673P/S691G/T687I/T705P/V634L/V653A/V677M/V777A); experiment: Ca2+ mobilization, chimera receptor; format: cell-based, human/squirrel monkey; conditions: aspartame 10mM, neotame 1mM, sucralose 2 mM; compared with hTas1R2/hTas1R3
[4] = biological target: smTas1R2:T40S/E142D+smTas1R3 (Saimiri sciureus, UniProt A3QP08, E142D/T40S); experiment: Ca2+ mobilization, mutated squirrel monkey receptor; format: cell-based, squirrel monkey (Saimiri sciureus); conditions: for response in dose-response experiment: versus smTas1R2+smTas1R3
[5] = ΔF/F normalized to maximum response of hTas1R2/hTas1R3 to neotame

Row | SMILES | calcium response to sweetener [1] | calcium response to sweetener [2] | calcium response to sweetener [3] | pEC50 [4] | response in dose-response experiment ([4]; dose-response) | Bottom (B) of sigmoid dose-response fit [4, 5] | Top (T) of sigmoid dose-response fit [4, 5] | pEC50 ([4]; HEK293E cells with Gα16-gust44, dose-response, calcium mobilization)
1 | COC(=O)[C@H](Cc1ccccc1)NC(=O)[C@@H](N)CC(=O)O [aspartame, L-α-aspartly-L-phenylalanine methyl ester] (H-Asp-Phe-OMe) | not able to recover | significantly reduced responses; also recorded: significant reduction of the response | no responses | 2.85 | good response | −3.314 | 42.4 | 
2 | OC[C@H]1O[C@H](O[C@]2(CCl)O[C@H](CCl)[C@@H](O)[C@@H]2O)[C@H](O)[C@@H](O)[C@H]1Cl [sucralose] |  | significant reduction of the response | significant increase of the response |  |  |  |  | 
3 | COC(=O)[C@H](Cc1ccccc1)NC(=O)[C@H](CC(=O)O)NCCC(C)(C)C [neotame] | not able to recover | significantly reduced responses; also recorded: significant reduction of the response | no responses |  | good responses |  | 69.46 | 2.68
